# An excerpt weighted towards active compounds, which were near 4.6% of everything screened.
# TAAR1 antag = antagonists of human TAAR1; AID 624466; 360,000 compounds, 1.5% hits; CHO RD-HGA16 TAAR1, Fluo-8 calcium fluorescence, antagonist; inhibition, % at 3 µM;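 active = inhibition above a per-plate cutoff, the mean inhibition of test compounds on that plate plus 3 SD, cut at about 49% in these data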;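 note: 0% = DMSO plus EC80 beta-PEA response and 100% = DMSO alone without agonist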
# Target sequence (Q96RJ0 whole entry, looked up): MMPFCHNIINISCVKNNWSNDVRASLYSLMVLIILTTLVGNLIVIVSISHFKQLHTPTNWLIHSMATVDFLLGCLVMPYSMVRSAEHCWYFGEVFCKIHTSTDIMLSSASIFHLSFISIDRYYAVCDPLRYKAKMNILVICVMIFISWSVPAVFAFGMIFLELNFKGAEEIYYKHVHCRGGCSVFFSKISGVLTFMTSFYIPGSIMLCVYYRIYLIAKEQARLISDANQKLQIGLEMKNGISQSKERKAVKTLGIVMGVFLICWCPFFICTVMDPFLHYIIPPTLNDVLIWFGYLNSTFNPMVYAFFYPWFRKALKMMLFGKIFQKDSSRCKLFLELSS
#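 test system = CHO RD-HGA16 cells bearing hTAAR1 | replication = singlicate | controls = DMSO-only wells and EC80 β-PEA-stimulated wells | reagent = EC80 β-phenethylamine stimulus | read-out basis = percent inhibition of PEA-evoked calcium signal, max/basal emission ratio | schedule = seeding 17-24 h prior, 75-min 37 °C, 30-min RT dye loading | signal = kinetic Fluo-8 calcium fluorescence measurement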
# TAAR1 agonist = human TAAR1 agonism; Q96RJ0; CHO RD-HGA16 TAAR1, Fluo-8 calcium fluorescence; vehicle wells 0%, saturating PEA agonist 100%; activation, % at 3 µM; 360,000 compounds, 0.99% hits;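 active = activation above the mean activation of all test compounds in the run plus 3 SD, cut at about 38% in these data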
#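 test system = CHO RD-HGA16 cells carrying human TAAR1 plus Gα16 | schedule = 17-24 h seeding, 75 min 37 °C dye, 30 min RT | compound dosing = 3 µM single concentration | control set = DMSO and PEA EC100 | replicates = n 1 | signal = Fluo-8 fluorescence, 5 s baseline then 140 s kinetic read | measure = percent activation vs PEA EC100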
# OX1R antag-1 = OX1R (human) antagonism; OX1R-expressing cells, FRET antagonist read-out; inhibition, % at 6.6 µM; 330,000 compounds, 1.8% hits; in the data active = inhibition mostly above about 38%, no sharp cut-off; inactive = mostly below about 40%;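 note: 0% = agonist challenge alone and 100% = reference antagonist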
# OX1R antag-2 = blocks the human orexin 1 receptor; 330,000 compounds, 0.43% hits; O43613; inhibition, % at 5 µM; CHO/OX1R cells, Fluo-8 calcium fluorescence, orexin A; AID 434989;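 active = inhibition above its plate's threshold, mean inhibition of all tested compounds on the plate plus 3 SD, cut at about 37% in these data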;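 note: 0% = orexin A challenge wells and 100% = SB-334867-A antagonist wells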
# CHO parental Ca = signal in parental CHO cells, OX1R antagonist counter-screen; parental CHO-K1, ATP-induced calcium, Fluo-8 fluorescence; inhibition, % at 5.6 µM; 330,000 compounds, 0.63% hits; AID 463079;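 active = inhibition above that plate's mean sample inhibition plus 3 SD, cut at about 26% in these data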;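 note: 0% = ATP-challenged DMSO wells and 100% = DMSO wells without ATP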
#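 Assay system: untransfected parental CHO cell line. Also added: ATP agonist challenge. Dosing: one dose, 5.6 µM nominal. Measured by: Fluo-8 fluorescence. Read-out: % inhibition. Benchmarks: ATP wells versus no-ATP DMSO wells. Repeats: no replicates.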
# GPR7 antagonist = human neuropeptides B/W receptor 1 antagonism. P48145. GPR7-expressing cells, fluorescence antagonist assay. inhibition, % at 4.4 µM. 290,000 compounds, 1.1% hits. AID 1861; in the data active = inhibition above about 16%, passing the limit was not always enough;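 note: cells stimulated with the agonist NPW; 0% = agonist with vehicle and 100% = vehicle without agonist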
# Target sequence (P48145 whole entry, looked up): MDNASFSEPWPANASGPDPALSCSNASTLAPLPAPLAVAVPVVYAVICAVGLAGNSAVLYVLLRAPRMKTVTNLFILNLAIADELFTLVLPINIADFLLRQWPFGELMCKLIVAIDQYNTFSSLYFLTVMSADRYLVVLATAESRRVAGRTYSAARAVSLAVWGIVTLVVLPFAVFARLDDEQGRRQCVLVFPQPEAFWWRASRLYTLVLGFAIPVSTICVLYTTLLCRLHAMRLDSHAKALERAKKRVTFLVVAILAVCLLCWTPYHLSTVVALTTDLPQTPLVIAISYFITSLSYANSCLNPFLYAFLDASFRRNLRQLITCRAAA
# GPR7 antag conf = human GPR7 antagonism, confirmation assay | shares compounds with GPR7 antagonist | GPR7-expressing cells, calcium fluorescence antagonist mode | inhibition, % at 4.4 µM | 2,400 compounds, 52% hits; in the data active = inhibition above about 24%;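 note: stimulated with the GPR7 agonist NPW; 0% = agonist plus vehicle and 100% = vehicle alone without agonist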
# MCHR1 antag = MCHR1 (human) antagonism in GPR7 counter-screen; inhibition, % at 4.4 µM; MCHR1-expressing cells, fluorescence antagonist assay; AID 2148; shares compounds with GPR7 antagonist; 2,400 compounds, 62% hits; in the data active = inhibition above about 22%;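 note: 0% = vehicle with agonist and 100% = vehicle without agonist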
# * hit, by the source's call; x = no result shown.
SMILES,TAAR1 antag,TAAR1 agonist,OX1R antag-1,OX1R antag-2,CHO parental Ca,GPR7 antagonist,GPR7 antag conf,MCHR1 antag
COc1ccc(CC2(CO)CCN(C(C)Cc3ccc(Cl)cc3)CC2)cc1 (configuration not stated),-6,14,5,-31,-15,21*,5,20
CCOC(=O)c1cc(-c2ccc(OC)cc2F)nc2c1c(C)nn2CCC#N,17,15,10,-21,-26,29*,33*,23*
Cc1cccc(C)c1N=C1C(=O)Nc2ccccc21,2,0,2,-11,0,-8,x,x
CC1CCCCC1NC(=O)CN1C(=O)CSc2cc(S(=O)(=O)N3CCCCCC3)ccc21 (configuration not stated),5,3,9,-15,-18,28*,23,18
c1ccc(CCNc2ccnc3cc4ccccc4cc23)cc1,-8,17,x,x,x,37*,45*,75*
Cc1ccc(OCC(=O)Nc2ccc3c(c2)C(=O)NC3=O)cc1,12,3,30,3,8,28*,40*,35*
O=C(NCc1cccnc1)C(=O)N/N=C/c1ccccc1[N+](=O)[O-],-12,10,19,-6,-7,-9,x,x
O=C(CSc1nc2ccc(NC(=O)c3ccccc3C(=O)O)cc2s1)Nc1ccc(F)c([N+](=O)[O-])c1,6,11,23,-4,15,26*,26*,66*
O=C(CNC(=O)c1ccco1)OCc1c(F)cccc1Cl,13,24,8,2,-5,25*,0,7
Cc1nn(-c2ccc(Cl)cc2)c(=O)c2ccccc12,2,2,3,-17,-1,1,x,x
COc1cccc(CC2(CO)CCCN(Cc3c(C)cc(C)cc3-n3cccn3)C2)c1 (configuration not stated),6,1,8,-34,-13,x,x,9
N#Cc1ccc(S(=O)(=O)N2CCCN(c3ccc(C(F)(F)F)cn3)CC2)cc1,4,-2,3,-14,-11,24*,19,8
COc1cccc(-c2cc(NC=O)c3ncc(-c4ccc(F)c(Cl)c4)n3c2)c1,13,13,x,x,x,x,x,x
CCCCCCCN1C(Nc2ccccc2)=NC[C@@H]1Cc1ccccc1,9,31,13,-28,-22,50*,48*,48*
CCCCn1c(N)c(N(CCC(C)C)C(=O)c2[nH]c(C)c(C(=O)OCC)c2C)c(=O)[nH]c1=O,-8,0,19,-9,-14,x,x,x
CCCCCCCCN1C(=O)[C@@H](CC(=O)NCC2CCCCC2)C[C@@]2(C(=O)OC)C1=C[C@H](C1CCCC1)O[C@@H]2C,-21,0,x,x,x,x,x,x
CCc1nc2ccc(C(=O)N3CCN(c4ccc([N+](=O)[O-])cc4)CC3)cc2nc1CC,-5,-2,16,-33,-19,29*,24*,86*
COc1ccc(SCC(O)Cn2c3ccccc3c3ccccc32)c(OC)c1 (configuration not stated),22,-1,x,x,x,x,x,x
Cc1cc(N2CCN(C(c3ccccc3)c3ccccc3)CC2)n2ncnc2n1,35,21,5,-23,-7,-7,x,x
CC(CCn1cccn1)NC(=O)c1cc(COc2ccc(F)cc2Cl)on1 (configuration not stated),9,2,-4,-26,-10,34*,-7,14
O=C(NCc1cccnc1)c1cc(-c2ccc(Cl)cc2)oc1C(F)(F)F,-34,4,16,-25,-27,34*,24*,20
O=C(CCC1CCCCC1)NCCN1C2=NC[C@@H](Cc3ccccc3)N2C[C@H]1Cc1ccc(O)cc1,4,14,8,-30,-26,46*,55*,30*
COCCN(C(=O)c1csnn1)C(C(=O)NC1CCCCC1)c1ccc(C)cc1 (configuration not stated),-1,-3,11,-17,-15,-6,x,x
COC(=O)C1=C(C)N=C2SC(C#N)=C(N)N2C1c1cc(OC)c(OC)c(OC)c1 (configuration not stated),-3,9,16,-26,-12,28*,-4,-5
COc1ccc(OCC(=O)NNC(=S)NC(=O)c2ccc([N+](=O)[O-])cc2)cc1,-8,2,34,-14,-5,-11,x,x
SMILES,TAAR1 antag,TAAR1 agonist,OX1R antag-1,OX1R antag-2,CHO parental Ca,GPR7 antagonist,GPR7 antag conf,MCHR1 antag
COc1ccc(N2C(=O)/C(=C3/C=CC=CN3C)SC2=S)cc1,-4,6,21,-9,-5,24*,-9,5
CC1CCCC(NC(=O)COC(=O)c2ccccc2[N+](=O)[O-])C1C (configuration not stated),-13,1,8,-20,-15,-8,x,x
CCC1Oc2ccc(C)cc2N(CC(=O)NC2CCCCC2)C1=O (configuration not stated),-4,-3,7,-18,-8,32*,20,16
Cc1cc(NC(=O)Cc2c(C)[nH]c3ccccc23)ccc1Oc1cccnc1,6,7,x,x,x,x,x,x
CC(c1ccc(Cl)cc1)N(CCN(C)C)c1ccccn1 (configuration not stated),-9,1,x,x,x,x,x,x
COCCNc1cnn(-c2ccccc2)c(=O)c1Cl,-12,3,16,-8,0,24*,-4,0
O=C(Cc1ccc([N+](=O)[O-])cc1)Nc1cccc(C(F)(F)F)c1,18,11,25,-7,28*,39*,30*,57*
COc1ccc(C2C(O)C(c3c[nH]c4ccccc34)=NN2C(=O)CCl)cc1 (configuration not stated),15,3,14,-2,-6,22*,39*,47*
N#Cc1ccc(CN2CCN(CC(=O)NCCc3ccc(Cl)cc3Cl)CC2)cc1,10,9,6,-24,-21,22*,31*,8
O=C(COC(=O)CCc1c[nH]c2ccccc12)Nc1ccc([N+](=O)[O-])cc1,18,8,30,-8,-3,26*,49*,41*
CCC(C)n1c(SCc2ccc([N+](=O)[O-])cc2)nc2ccsc2c1=O (configuration not stated),34,5,23,-17,-26,25*,23,44*
Cc1ccc(C(=O)NC(=S)NCc2ccccc2)cc1,-7,2,11,-25,-13,-19,x,x
CCOC(=O)c1c(C)oc2ccc(O)c(CN(C)C)c12,4,7,9,-16,-12,-2,x,x
N#CC1=C(SCC(=O)NC2CC2)NC(=O)C(C#N)C12CCCCC2 (configuration not stated),13,12,4,-12,5,-4,x,x
CCCc1c(-c2ccccc2OC)ncn1CCc1ccccc1OC,21,32,x,x,x,x,x,x

# Screening data as filed in PubChem.
